≈ marks a conversion by molar mass, not a printed value. Blank lines part the entries; values can stand above or below the compound they belong to.
Experiments:
[1] = Metabolic stability expressed as half life values was monitored in vitro liver microsomal assay.; format: ADME, Microsome; settings: liver microsomes
[2] = test system: Human rhinovirus sp.; assay: Concentration inhibiting 50% of the serotypes tested to 50% of the viral concentration of untreated controls following 72 hr of exposure; format: functional
Outline: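 Tissue culture infectious dose (TCID50) assay against a panel of 10 human rhinovirus serotypes. For each serotype, the viral concentration was compared with untreated controls after 72 h of compound exposure. MIC50 is the compound concentration at which half of the serotypes tested are reduced to 50% of the untreated-control viral concentration.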

[3] = test system: Human rhinovirus sp.; assay: Minimum inhibitory concentration on HRV serotype 56; format: functional
[4] = test system: Human rhinovirus sp.; assay: Minimum inhibitory concentration on HRV serotype 47; format: functional
[5] = test system: Human rhinovirus sp.; assay: Minimum inhibitory concentration on HRV serotype 21; format: functional
[6] = test system: Human rhinovirus sp.; assay: Minimum inhibitory concentration on HRV serotype 92; format: functional
Outline: (§1)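 Tested in a tissue culture infectious dose (TCID50) assay with 72 h compound exposure. Activity is read as the concentration that holds virus to 50% of the titer of untreated controls.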

[7] = test system: Human rhinovirus sp.; assay: Minimum inhibitory concentration on HRV serotype 75; format: functional
[8] = test system: Human rhinovirus sp.; assay: Minimum inhibitory concentration on HRV serotype 23; format: functional
[9] = test system: Human rhinovirus sp.; assay: Minimum inhibitory concentration on HRV serotype 40; format: functional
[10] = test system: Human rhinovirus sp.; assay: Minimum inhibitory concentration on HRV serotype 85; format: functional; outline: as §1
[11] = test system: Human rhinovirus sp.; assay: Minimum inhibitory concentration on HRV serotype 24; format: functional
[12] = test system: Human rhinovirus sp.; assay: Minimum inhibitory concentration on HRV serotype 64; format: functional
[13] = test system: Human rhinovirus sp.; assay: Minimum inhibitory concentration on HRV serotype 61; format: functional
[14] = test system: Human rhinovirus sp.; assay: Minimum inhibitory concentration on HRV serotype 32; format: functional
[15] = test system: Human rhinovirus sp.; assay: Minimum inhibitory concentration on HRV serotype 15; format: functional
[16] = test system: Human rhinovirus sp.; assay: Minimum inhibitory concentration on HRV serotype 28; format: functional
[17] = test system: Human rhinovirus sp.; assay: Minimum inhibitory concentration on HRV serotype 96; format: functional; outline: as §1
[18] = test system: Human rhinovirus sp.; assay: Minimum inhibitory concentration on HRV serotype 89; format: functional; outline: as §1
[19] = test system: Human rhinovirus sp.; assay: Minimum inhibitory concentration on HRV serotype 49; format: functional
[20] = test system: Human rhinovirus sp.; assay: Minimum inhibitory concentration on HRV serotype 51; format: functional
[21] = test system: Human rhinovirus sp.; assay: Minimum inhibitory concentration on HRV serotype 46; format: functional
[22] = test system: Human rhinovirus sp.; assay: Minimum inhibitory concentration on HRV serotype 90; format: functional; outline: as §1
[23] = test system: Human rhinovirus sp.; assay: Minimum inhibitory concentration on HRV serotype 30; format: functional
[24] = test system: Human rhinovirus sp.; assay: Minimum inhibitory concentration on HRV serotype 43; format: functional
[25] = test system: Human rhinovirus sp.; assay: Minimum inhibitory concentration on HRV serotype 66; format: functional
[26] = test system: Human rhinovirus sp.; assay: Minimum inhibitory concentration on HRV serotype 7; format: functional
[27] = test system: Human rhinovirus sp.; assay: Minimum inhibitory concentration on HRV serotype 71; format: functional
[28] = test system: Human rhinovirus sp.; assay: Minimum inhibitory concentration on HRV serotype 55; format: functional
[29] = test system: Human rhinovirus sp.; assay: Minimum inhibitory concentration on HRV serotype 62; format: functional
[30] = test system: Human rhinovirus sp.; assay: Minimum inhibitory concentration on HRV serotype 2; format: functional
[31] = test system: Human rhinovirus sp.; assay: Minimum inhibitory concentration on HRV serotype 67; format: functional
[32] = test system: Human rhinovirus sp.; assay: Minimum inhibitory concentration on HRV serotype 88; format: functional; outline: as §1
[33] = test system: Human rhinovirus sp.; assay: Minimum inhibitory concentration on HRV serotype 80; format: functional; outline: as §1
[34] = test system: Human rhinovirus sp.; assay: Minimum inhibitory concentration on HRV serotype 1A; format: functional
[35] = test system: Human rhinovirus sp.; assay: Minimum inhibitory concentration on HRV serotype 63; format: functional
[36] = test system: Human rhinovirus sp.; assay: Minimum inhibitory concentration on HRV serotype 78; format: functional; outline: as §1
[37] = test system: Human rhinovirus sp.; assay: Minimum inhibitory concentration on HRV serotype 38; format: functional
[38] = test system: Human rhinovirus sp.; assay: Minimum inhibitory concentration on HRV serotype 39; format: functional
[39] = test system: Human rhinovirus sp.; assay: Minimum inhibitory concentration on HRV serotype 25; format: functional
[40] = test system: Human rhinovirus sp.; assay: Minimum inhibitory concentration on HRV serotype 33; format: functional
[41] = test system: Human rhinovirus sp.; assay: Minimum inhibitory concentration on HRV serotype 11; format: functional
[42] = test system: Human rhinovirus sp.; assay: Minimum inhibitory concentration on HRV serotype 29; format: functional
[43] = test system: Human rhinovirus sp.; assay: Minimum inhibitory concentration on HRV serotype 73; format: functional
[44] = test system: Human rhinovirus sp.; assay: Minimum inhibitory concentration on HRV serotype 50; format: functional
[45] = test system: Human rhinovirus sp.; assay: Minimum inhibitory concentration on HRV serotype 83; format: functional; outline: as §1
[46] = test system: Human rhinovirus sp.; assay: Minimum inhibitory concentration on HRV serotype T39; format: functional; outline: as §1
[47] = test system: Human rhinovirus sp.; assay: Minimum inhibitory concentration on HRV serotype 19; format: functional
[48] = test system: Human rhinovirus sp.; assay: Minimum inhibitory concentration on HRV serotype 57; format: functional
[49] = test system: Human rhinovirus sp.; assay: Minimum inhibitory concentration on HRV serotype 79; format: functional; outline: as §1
[50] = test system: Human rhinovirus sp.; assay: Minimum inhibitory concentration on HRV serotype 22; format: functional
[51] = test system: Human rhinovirus sp.; assay: Minimum inhibitory concentration on HRV serotype 82; format: functional; outline: as §1
[52] = test system: Human rhinovirus sp.; assay: Minimum inhibitory concentration on HRV serotype 53; format: functional
[53] = test system: Human rhinovirus sp.; assay: Minimum inhibitory concentration on HRV serotype 9; format: functional; outline: as §1
[54] = test system: Human rhinovirus sp.; assay: Minimum inhibitory concentration on HRV serotype 34; format: functional
[55] = test system: Human rhinovirus sp.; assay: Minimum inhibitory concentration on HRV serotype 68; format: functional
[56] = test system: Human rhinovirus sp.; assay: Minimum inhibitory concentration on HRV serotype 84; format: functional; outline: as §1
[57] = test system: Human rhinovirus sp.; assay: Minimum inhibitory concentration on HRV serotype 36; format: functional
[58] = test system: Human rhinovirus sp.; assay: Minimum inhibitory concentration on HRV serotype 16; format: functional
[59] = test system: Human rhinovirus sp.; assay: Minimum inhibitory concentration on HRV serotype 44; format: functional
[60] = test system: Human rhinovirus sp.; assay: Minimum inhibitory concentration on HRV serotype 81; format: functional; outline: as §1
[61] = test system: Human rhinovirus sp.; assay: Minimum inhibitory concentration on HRV serotype 76; format: functional; outline: as §1
[62] = test system: Human rhinovirus sp.; assay: Minimum inhibitory concentration on HRV serotype 58; format: functional
[63] = test system: Human rhinovirus sp.; assay: Minimum inhibitory concentration on HRV serotype 1B; format: functional
[64] = test system: Human rhinovirus sp.; assay: Minimum inhibitory concentration on HRV serotype 100; format: functional
[65] = test system: Human rhinovirus sp.; assay: Minimum inhibitory concentration on HRV serotype 35; format: functional
[66] = test system: Human rhinovirus sp.; assay: Minimum inhibitory concentration on HRV serotype 20; format: functional

half-life [1]: > 3.33 h
MIC50 [2]: 0.16 µM (≈ 0.0514 µg/mL)
SMILES: Cc1cc(CCCOc2c(C)cc(-c3ccccc3)cc2C)on1

MIC [3]: 0.099 µg/mL (≈ 0.258 µM)
MIC [4]: 0.015 µg/mL (≈ 0.0391 µM)
MIC [5]: 0.031 µg/mL (≈ 0.0809 µM)
MIC [6]: 0.002 µg/mL (≈ 0.00522 µM)
MIC [7]: 0.157 µg/mL (≈ 0.41 µM)
MIC [8]: 0.451 µg/mL (≈ 1.18 µM)
MIC [9]: 0.053 µg/mL (≈ 0.138 µM)
MIC [10]: 0.043 µg/mL (≈ 0.112 µM)
MIC [11]: 0.175 µg/mL (≈ 0.457 µM)
MIC [12]: 0.497 µg/mL (≈ 1.3 µM)
MIC [13]: 0.127 µg/mL (≈ 0.331 µM)
MIC [14]: 0.269 µg/mL (≈ 0.702 µM)
MIC [15]: 0.49 µg/mL (≈ 1.28 µM)
MIC [16]: 0.116 µg/mL (≈ 0.303 µM)
MIC [17]: 0.091 µg/mL (≈ 0.237 µM)
MIC [18]: 0.034 µg/mL (≈ 0.0887 µM)
MIC [19]: 0.16 µg/mL (≈ 0.417 µM)
MIC [20]: 0.033 µg/mL (≈ 0.0861 µM)
MIC [21]: 0.143 µg/mL (≈ 0.373 µM)
MIC [22]: 0.191 µg/mL (≈ 0.498 µM)
MIC [23]: 0.156 µg/mL (≈ 0.407 µM)
MIC [24]: 0.283 µg/mL (≈ 0.738 µM)
MIC [25]: 0.069 µg/mL (≈ 0.18 µM)
MIC [26]: 0.035 µg/mL (≈ 0.0913 µM)
MIC [27]: 0.018 µg/mL (≈ 0.047 µM)
MIC [28]: 0.02 µg/mL (≈ 0.0522 µM)
MIC [29]: 0.115 µg/mL (≈ 0.3 µM)
MIC [30]: 0.058 µg/mL (≈ 0.151 µM)
MIC [31]: 0.169 µg/mL (≈ 0.441 µM)
MIC [32]: 0.084 µg/mL (≈ 0.219 µM)
MIC [33]: 0.124 µg/mL (≈ 0.324 µM)
MIC [34]: 0.419 µg/mL (≈ 1.09 µM)
MIC [35]: 0.101 µg/mL (≈ 0.264 µM)
MIC [36]: 0.081 µg/mL (≈ 0.211 µM)
MIC [37]: 0.078 µg/mL (≈ 0.204 µM)
MIC [38]: 0.347 µg/mL (≈ 0.905 µM)
MIC [39]: 0.072 µg/mL (≈ 0.188 µM)
MIC [40]: 0.107 µg/mL (≈ 0.279 µM)
MIC [41]: 0.102 µg/mL (≈ 0.266 µM)
MIC50 [2]: 0.78 µM (≈ 0.299 µg/mL)
MIC [42]: 0.295 µg/mL (≈ 0.77 µM)
MIC [43]: 0.242 µg/mL (≈ 0.631 µM)
MIC [44]: 0.47 µg/mL (≈ 1.23 µM)
MIC [45]: 0.018 µg/mL (≈ 0.047 µM)
MIC [46]: 0.299 µg/mL (≈ 0.78 µM)
MIC [47]: 0.178 µg/mL (≈ 0.464 µM)
MIC [48]: 0.156 µg/mL (≈ 0.407 µM)
MIC [49]: 0.028 µg/mL (≈ 0.0731 µM)
MIC [50]: 0.027 µg/mL (≈ 0.0704 µM)
MIC [51]: 0.245 µg/mL (≈ 0.639 µM)
MIC [52]: 0.355 µg/mL (≈ 0.926 µM)
MIC [53]: 0.187 µg/mL (≈ 0.488 µM)
MIC [54]: 0.072 µg/mL (≈ 0.188 µM)
MIC [55]: 0.032 µg/mL (≈ 0.0835 µM)
MIC [56]: > 3 µg/mL
MIC [57]: 0.073 µg/mL (≈ 0.19 µM)
MIC [58]: 0.639 µg/mL (≈ 1.67 µM)
MIC [59]: 0.119 µg/mL (≈ 0.31 µM)
MIC [60]: 0.416 µg/mL (≈ 1.09 µM)
MIC [61]: 0.102 µg/mL (≈ 0.266 µM)
MIC [62]: 0.028 µg/mL (≈ 0.0731 µM)
MIC [63]: 0.105 µg/mL (≈ 0.274 µM)
MIC [64]: 0.025 µg/mL (≈ 0.0652 µM)
MIC [65]: 0.036 µg/mL (≈ 0.0939 µM)
MIC [66]: 0.037 µg/mL (≈ 0.0965 µM)
SMILES: Cc1cc(CCCCCOc2c(Cl)cc(C3=NCCO3)cc2Cl)on1 [WIN-54954]

MIC50 [2]: 0.23 µM (≈ 0.0808 µg/mL)
SMILES: Cc1cc(CCCOc2c(C)cc(-c3cccc(CO)c3)cc2C)on1

From ChEMBL document CHEMBL1128473, “[(Biaryloxy)alkyl]isoxazoles: picornavirus inhibitors” (J Med Chem, 1995)
